# Measured values published in ChEMBL document CHEMBL4130539, “Novel ureidopropanamide based N-formyl peptide receptor 2 (FPR2) agonists with potential application for central nervous system disorders characterized by neuroinflammation” (Eur J Med Chem, 2017).
# pEC50: −log10 of the molar value. Active and inactive are the calls of the source. The rule behind the calls is not given here.
# How the values were obtained:
# [1] = Metabolic stability in rat liver microsomes assessed as parent compound remaining at 10 uM preincubated for 10 mins followed by NADPH addition measured after 30 mins by liquid chromatographic method; format: ADME, microsome; details: 0.5 h
# [2] = biological target: T1, N-formyl peptide receptor 2 (Homo sapiens) (UniProt P25090); assay: Agonist activity at human FPR2 expressed in human HL60 cells assessed as induction of calcium mobilization measured every 5 secs for 240 secs by Fluo-4-AM dye based fluorometric method relative to WKYMVM; format: functional, cell-based
# T1 sequence (whole entry): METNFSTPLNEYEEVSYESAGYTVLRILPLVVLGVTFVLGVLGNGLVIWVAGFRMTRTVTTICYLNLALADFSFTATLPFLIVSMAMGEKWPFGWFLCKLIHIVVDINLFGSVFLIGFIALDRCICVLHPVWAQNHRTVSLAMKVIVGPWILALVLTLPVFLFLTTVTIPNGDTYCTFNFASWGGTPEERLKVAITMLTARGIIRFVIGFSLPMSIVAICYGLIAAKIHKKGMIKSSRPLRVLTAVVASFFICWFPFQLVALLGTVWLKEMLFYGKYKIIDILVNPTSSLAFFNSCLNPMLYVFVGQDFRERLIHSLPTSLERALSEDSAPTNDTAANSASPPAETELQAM
# [3] = Half life in rat liver microsomes at 10 uM preincubated for 10 mins followed by NADPH addition by liquid chromatographic method; format: ADME, microsome
# [4] = Intrinsic clearance in rat liver microsomes at 10 uM preincubated for 10 mins followed by NADPH addition by liquid chromatographic method; format: ADME, microsome
# [5] = biological target: T2, N-formyl peptide receptor 2 (Homo sapiens, UniProt P25090); assay: Agonist activity at FPR2 in human neutrophils assessed as induction of calcium mobilization measured every 5 secs for 240 secs by Fluo-4-AM dye based fluorometric method; format: functional; details: read-out: EC50
# T2 sequence (P25090 whole entry): T1 sequence (whole entry)
# [6] = biological target: T2, N-formyl peptide receptor 2; assay: Agonist activity at human FPR2 expressed in human HL60 cells assessed as induction of calcium mobilization measured every 5 secs for 240 secs by Fluo-4-AM dye based fluorometric method; format: functional, cell-based; details: read-out: EC50
# [7] = biological target: T3, fMet-Leu-Phe receptor (Homo sapiens) (UniProt P21462); assay: Agonist activity at human FPR1 expressed in human HL60 cells assessed as induction of calcium mobilization measured every 5 secs for 240 secs by Fluo-4-AM dye based fluorometric method relative to fMLF; format: functional, cell-based
# T3 sequence (whole entry): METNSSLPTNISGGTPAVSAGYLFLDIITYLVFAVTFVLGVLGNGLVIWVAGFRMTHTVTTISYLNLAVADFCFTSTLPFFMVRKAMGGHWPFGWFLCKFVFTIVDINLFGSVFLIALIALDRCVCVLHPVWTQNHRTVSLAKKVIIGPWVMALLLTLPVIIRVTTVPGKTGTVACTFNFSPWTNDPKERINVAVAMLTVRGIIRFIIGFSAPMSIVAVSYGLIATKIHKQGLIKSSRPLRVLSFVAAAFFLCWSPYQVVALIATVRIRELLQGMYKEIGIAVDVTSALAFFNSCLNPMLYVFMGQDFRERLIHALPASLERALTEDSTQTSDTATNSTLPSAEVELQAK
# [8] = biological target: T1, N-formyl peptide receptor 2 (Homo sapiens); assay: Agonist activity at FPR2 in human neutrophils assessed as induction of calcium mobilization measured every 5 secs for 240 secs by Fluo-4-AM dye based fluorometric method relative to fMLF
# fMet-Leu-Phe receptor = biological target: T4, fMet-Leu-Phe receptor (Homo sapiens, UniProt P21462); assay: Agonist activity at human FPR1 expressed in human HL60 cells assessed as induction of calcium mobilization measured every 5 secs for 240 secs by Fluo-4-AM dye based fluorometric method; format: functional, cell-based; details: read-out: EC50
# T4 sequence (P21462 whole entry): T3 sequence (whole entry)
# Microglia [9] = assay: Anti-inflammatory activity in Sprague-Dawley rat primary microglia cells assessed as inhibition of LPS-induced IL-1beta level up to 10 uM pretreated for 1 hr followed by LPS stimulation for 24 hrs by ELISA; format: functional, cell-based
# Summary of the method: (§1)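 Primary microglia from cortices of 1–2-day-old Sprague-Dawley rats, shaken off mixed cultures at day 9 in vitro, >95% Iba-1/CD11b-positive, used 2 days after plating. Agonist added 1 h before LPS (E. coli 0111:B4, 100 ng/ml) for 24 h; WRW4 given 30 min before agonist where stated. Medium NO by Griess reaction (540 nm); TNF-α and IL-1β by ELISA. Data as % of vehicle-treated control.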
# Microglia [10] = assay: Proinflammatory activity in Sprague-Dawley rat primary microglia cells assessed as induction of NO level up to 10 uM after 24 hrs by Griess reagent based assay; format: cell-based
# Summary of the method: (§2)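 Rat primary cortical microglia (Sprague-Dawley pups, 1–2 days old, >95% Iba-1/CD11b-positive) given agonist without LPS for 24 h; WRW4 added 30 min before agonist where indicated. Supernatant NO measured with Griess reagent (540 nm, 10 min room temperature); TNF-α and IL-1β by ELISA. Values normalized to vehicle-treated cells (100%).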
# Microglia [11] = assay: Anti-inflammatory activity in Sprague-Dawley rat primary microglia cells assessed as inhibition of LPS-induced TNFalpha level up to 10 uM pretreated for 1 hr followed by LPS stimulation for 24 hrs by ELISA; format: functional, cell-based; summary of the method: as §1
# Microglia [12] = assay: Anti-inflammatory activity in Sprague-Dawley rat primary microglia cells assessed as inhibition of LPS-induced IL-1beta level up to 10 uM pretreated for 1 hr followed by LPS stimulation for 24 hrs in presence of FPR2 antagonist WRW4 by ELISA; format: functional, cell-based; summary of the method: as §1
# Microglia [13] = assay: Proinflammatory activity in Sprague-Dawley rat primary microglia cells assessed as induction of TNFalpha level up to 10 uM after 24 hrs in presence of FPR2 antagonist WRW4 by ELISA; format: cell-based; summary of the method: as §2
# Microglia [14] = assay: Cytotoxicity against Sprague-Dawley rat primary microglia cells assessed as cell death at 50 uM after 24 hrs by LDH assay; format: cell-based
# Microglia [15] = assay: Cytoprotection against LPS-induced cell death in Sprague-Dawley rat primary microglia cells at 1 to 5 uM pretreated for 1 hr followed by LPS stimulation for 24 hrs by LDH assay; format: functional, cell-based
# Microglia [16] = assay: Cytotoxicity against Sprague-Dawley rat primary microglia cells assessed as reduction in cell viability at 50 uM after 24 hrs by MTT assay; format: cell-based
# Microglia [17] = assay: Cytotoxicity against Sprague-Dawley rat primary microglia cells assessed as reduction in cell viability at 0.5 to 10 uM after 24 hrs by MTT assay; format: cell-based
# Microglia [18] = assay: Cytotoxicity against Sprague-Dawley rat primary microglia cells assessed as cell death at 0.5 to 10 uM after 24 hrs by LDH assay; format: cell-based
# [19] = Efflux ratio of apparent permeability in hCMEC/D3 cells at 5 to 10 uM after 2 hrs by UV-spectroscopic method; format: ADME, cell-based; details: human, hcmec/d3, 2 h
# Microglia [20] = assay: Proinflammatory activity in Sprague-Dawley rat primary microglia cells assessed as induction of NO level up to 10 uM after 24 hrs in presence of FPR2 antagonist WRW4 by Griess reagent based assay; format: cell-based; summary of the method: as §2
# Microglia [21] = assay: Anti-inflammatory activity in Sprague-Dawley rat primary microglia cells assessed as inhibition of LPS-induced TNFalpha level up to 10 uM pretreated for 1 hr followed by LPS stimulation for 24 hrs in presence of FPR2 antagonist WRW4 by ELISA; format: functional, cell-based; summary of the method: as §1
# Microglia [22] = assay: Proinflammatory activity in Sprague-Dawley rat primary microglia cells assessed as induction of IL-1beta level up to 10 uM after 24 hrs in presence of FPR2 antagonist WRW4 by ELISA; format: cell-based; summary of the method: as §2
# Microglia [23] = assay: Anti-inflammatory activity in Sprague-Dawley rat primary microglia cells assessed as inhibition of LPS-induced NO level at 5 to 10 uM pretreated for 1 hr followed by LPS stimulation for 24 hrs by Griess reagent based assay; format: functional, cell-based; summary of the method: as §1
# Microglia [24] = assay: Proinflammatory activity in Sprague-Dawley rat primary microglia cells assessed as induction of TNFalpha level up to 10 uM after 24 hrs by ELISA; format: cell-based; summary of the method: as §2
# Microglia [25] = assay: Cytoprotection against LPS-induced cell death in Sprague-Dawley rat primary microglia cells at 0.5 to 50 uM pretreated for 1 hr followed by LPS stimulation for 24 hrs by MTT assay; format: functional, cell-based
# Microglia [26] = assay: Anti-inflammatory activity in Sprague-Dawley rat primary microglia cells assessed as inhibition of LPS-induced NO level up to 10 uM pretreated for 1 hr followed by LPS stimulation for 24 hrs in presence of FPR2 antagonist WRW4 by Griess reagent based assay; format: functional, cell-based; summary of the method: as §1
# Microglia [27] = assay: Proinflammatory activity in Sprague-Dawley rat primary microglia cells assessed as induction of IL-1beta level up to 10 uM after 24 hrs by ELISA; format: cell-based; summary of the method: as §2
smiles,measurement,setting,value
N#Cc1ccc(C[C@@H](NC(=O)Nc2ccc([N+](=O)[O-])cc2)C(=O)NCC2(c3ccccc3)CC2)cc1,Stability,[1],38%
same,Efficacy,[2],90%
same,t1/2,[3],95 min
same,Microsomal intrinsic clearance (CLint),[4],7.29 µL/min/mg
same,pEC50,[5],5.39
same,pEC50,[6],5.82
same,Efficacy,[7],75%
same,Efficacy,[8],150%
same,pEC50,fMet-Leu-Phe receptor,5.33
N#Cc1ccc(C[C@H](NC(=O)Nc2ccc([N+](=O)[O-])cc2)C(=O)NCC2(c3ccccc3)CC2)cc1,inhibition,Microglia [9],Active
same,Activity,Microglia [10],Non-Toxic
same,Stability,[1],56%
same,inhibition,Microglia [11],Active
same,inhibition,Microglia [12],Active
same,Efficacy,[2],100%
same,t1/2,[3],120 min
same,Microsomal intrinsic clearance (CLint),[4],5.78 µL/min/mg
same,Activity,Microglia [13],Non-Toxic
same,Activity,Microglia [14],Toxic
same,Activity,Microglia [15],Active
same,Activity,Microglia [16],Toxic
same,Activity,Microglia [17],Non-Toxic
same,Activity,Microglia [18],Non-Toxic
same,Ratio,[19],5.06
same,Activity,Microglia [20],Non-Toxic
same,inhibition,Microglia [21],Active
same,Activity,Microglia [22],Non-Toxic
same,inhibition,Microglia [23],Active
same,Activity,Microglia [24],Non-Toxic
same,Activity,Microglia [25],inactive
same,inhibition,Microglia [26],Active
same,pEC50,[5],5.60
same,pEC50,[6],6.20
same,Activity,Microglia [27],Non-Toxic
same,Efficacy,[7],75%
same,Efficacy,[8],115%
same,pEC50,fMet-Leu-Phe receptor,5.55
